These results are taken from publication PMC10348038 (Journal of Enzyme Inhibition and Medicinal Chemistry, 2023).

For experiment [1], the target named is PD-1/PD-L1 interaction (Homo sapiens, UniProt Q9NZQ7). In words: HTRF PD1/PD-L1 binding assay. Conditions: IC50 against the PD-1/PD-L1 interaction.
Experiment [2] relates to p-mTOR. Put plainly: Western blot of mTOR phosphorylation in MDA-MB-231 cells. Format: cell-based. The following applies: 4 μM, 48 h, MDA-MB-231, Western blot. The method, boiled down:
(§1)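 MDA-MB-231 cells exposed to test compound at 1, 2 and 4 μM for 48 h. Lysates run on SDS-PAGE and transferred to PVDF. Membranes blocked 2 h in 5% BSA/TBST, then probed overnight at 4 °C with antibodies to AKT, p-AKT, mTOR and p-mTOR (1:1000). Mean ± SEM, n = 3.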

Experiment [3] concerns p-AKT1 (Ser473). Put plainly: Western blot of AKT phosphorylation in MDA-MB-231 cells. The following applies: 4 μM, 48 h, MDA-MB-231, Western blot. The format is cell-based. A digest of the protocol:
as §1

Experiment [4] deals with PD-L1 (Homo sapiens, UniProt Q9NZQ7). Put plainly: Western blot of PD-L1 protein expression in MDA-MB-231 cells. The format is cell-based. The following applies: MDA-MB-231, 48 h, 1, 2 and 4 μM. The method, boiled down:
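MDA-MB-231 cells treated 48 h with test compound at 1, 2 and 4 μM, BMS202 as positive control; in a further arm, 4 μM with or without GSK-3β inhibitor (40 nM) for 48 h. Lysates separated by SDS-PAGE, transferred to PVDF, blocked 2 h in 5% BSA/TBST, probed overnight at 4 °C with anti-PD-L1 (1:1000). Mean ± SEM, n = 3.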

Experiment [5] has as its system HCC827. In words: CCK-8 cell viability assay, HCC827. Format: cell-based. Conditions: Homo sapiens, HCC827, 60 h, read-out: IC50 HCC827. The method, boiled down:
(§2)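 Cells grown in DMEM or RPMI-1640 with 10% FBS and 1% penicillin-streptomycin at 37 °C, 5% CO2. Seeded in 96-well plates at densities suited to each line's growth rate and settled 8 h, then exposed 60 h to test compound at 0, 1, 2, 4, 8, 16 and 32 μM from 10 mM DMSO stocks. […] CCK-8 added for 0.5–1 h, OD read at 450 nm, viability normalised to control; mean ± SEM, n = 3.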

Experiment [6] has as its system A549. In words: CCK-8 cell viability assay, A549. Conditions: Homo sapiens, A549, 60 h, read-out: IC50 A549. The format is cell-based. The method, boiled down: as §2
The test system of experiment [7] is MDA-MB-231 cells. Put plainly: CCK-8 cell viability assay, MDA-MB-231. The format is cell-based. Conditions: Homo sapiens, MDA-MB-231, 60 h, read-out: IC50 MDA-MB-231. The method, boiled down:
as §2

Experiment [8] concerns MDA-MB-231 cells. Put plainly: Flow cytometry apoptosis analysis. Format: cell-based. Conditions: 48 h.
For experiment [9], the system named is MDA-MB-231 cells. In words: Wound healing assay. The format is cell-based.
The test system of experiment [10] is MDA-MB-231 cells. Put plainly: Colony formation assay. The following applies: for Clone formation, result in words: positive controls, BMS-202 at 1 µM. Format: cell-based. A digest of the protocol:
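MDA-MB-231 seeded at 500 cells/well in 6-well plates, in triplicate. […] Medium renewed every three days. At two weeks: PBS washes, 15 min fixation in 4% paraformaldehyde, 1% crystal violet stain. Colonies of more than 500 cells counted by image analysis; mean ± SEM, n = 3.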

Experiment [11] concerns MCF-7. In words: CCK-8 cell viability assay, MCF-7. Format: cell-based. Conditions: Homo sapiens, MCF7, 60 h, read-out: IC50 MCF-7. The method, boiled down:
as §2

Experiment [12] concerns PD-L1 mRNA. Put plainly: qPCR of PD-L1 mRNA in MDA-MB-231 cells. Format: cell-based. Conditions: MDA-MB-231, 48 h.
Experiment [13] deals with MDA-MB-231 tumour. In words: MDA-MB-231 tumour-bearing nude mouse model. The format is in vivo, BALB/c nude mice. The following applies: intraperitoneal, every 2 days, nine administrations, nude mice. The method, boiled down:
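Female BALB/c nude mice. MDA-MB-231 cells (within 10 passages) in PBS:Matrigel 1:1 at 3 × 10^7 cells/mL, 100 μL injected subcutaneously into the axilla. From about 200 mm3, test compound given intraperitoneally every 2 days in normal saline with 30% PEG400; cyclophosphamide as comparator. Tumour volume by callipers as length × width² × 0.5. Study ended when control tumours reached 1500 mm3. Tumours excised and weighed; inhibition rate from treated versus control tumour weight.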

The subject of experiment [14] is MRC-5 cells. Put plainly: CCK-8 cell viability assay, normal MRC-5 cells. The following applies: for IC50: Homo sapiens, MRC5, 60 h, read-out: IC50 MRC-5. Format: cell-based. The method, boiled down:
as §2

Sequence of PD-1/PD-L1 interaction (Q9NZQ7 19-238 limits assumed): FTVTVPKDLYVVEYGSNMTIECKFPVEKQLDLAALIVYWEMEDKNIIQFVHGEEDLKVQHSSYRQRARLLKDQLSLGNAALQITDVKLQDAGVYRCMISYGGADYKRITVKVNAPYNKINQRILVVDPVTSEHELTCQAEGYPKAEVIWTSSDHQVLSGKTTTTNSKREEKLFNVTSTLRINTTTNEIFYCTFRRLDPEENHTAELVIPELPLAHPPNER
Sequence of PD-L1 (Q9NZQ7 19-290): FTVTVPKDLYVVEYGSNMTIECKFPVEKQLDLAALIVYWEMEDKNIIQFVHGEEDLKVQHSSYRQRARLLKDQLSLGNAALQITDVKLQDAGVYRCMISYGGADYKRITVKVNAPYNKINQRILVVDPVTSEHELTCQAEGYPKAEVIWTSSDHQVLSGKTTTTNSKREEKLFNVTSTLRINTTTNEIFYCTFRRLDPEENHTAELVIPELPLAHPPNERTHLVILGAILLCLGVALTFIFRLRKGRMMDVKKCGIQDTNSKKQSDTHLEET

In the case of `N#Cc1cccc(COc2cc(OCc3cccc(-c4cc(F)ccc4F)c3F)ccc2CNCCO)c1` [7b-2, 3-[2-[(2-Hydroxy-ethylamino)-methyl]-5-(2,2',5'-trifluoro-biphenyl-3-ylmethoxy)-phenoxymethyl]-benzonitrile], the IC50 in experiment [1] is < 1 µM.
Same read-out and setting: the same measure for `N#Cc1cncc(COc2cc(OCc3cccc(-c4cc(F)ccc4F)c3F)ccc2CNCCO)c1` [7b-4, 5-[2-[(2-Hydroxy-ethylamino)-methyl]-5-(2,2',5'-trifluoro-biphenyl-3-ylmethoxy)-phenoxymethyl]-nicotinonitrile]: < 1 µM.
For `Cc1c(COc2ccc(CNCCN)c(OCc3ccccc3)c2)cccc1-c1ccccc1F` [12j-4, N^1-[2-Benzyloxy-4-(2'-fluoro-2-methyl-biphenyl-3-ylmethoxy)-benzyl]-ethane-1,2-diamine], the “Inhibition rate of phosphorylated mTOR expression” value in experiment [2] is 40%. Besides, the “Inhibition rate of AKT type I phosphorylated form expression” value in experiment [3] was 90%. Also, the “PD-L1 protein expression, result in words” value in experiment [4] is reported as “down-regulated”. The IC50 in [5] was 3.24 ± 0.09 µM; in [6] it was 7.79 ± 0.69 µM; in experiment [7], 2.68 ± 0.27 µM; in experiment [11], 4.71 ± 0.44 µM; in experiment [14], 10.3 ± 0.12 µM. Moreover, the Apoptotic ratio entry in experiment [8] (4 μM) is given as “exceeded 40.42%”. Besides, the inhibition at 1 µM in [9] (Homo sapiens, MDA-MB-231, read-out: Migration inhibition rate) came out at 50%. Besides, the “MDA-MB-231 cells' proliferation rate (clone formation)” value in experiment [10] (1 µM, treated 24 h, colonies after two weeks) came out at 40%. Also, the “PD-L1 mRNA, result in words” value in [12] is reported as “decreased”. The Tumour inhibition rate in [13] (10 mg/kg) is recorded as 39.04%; in [13] (20 mg/kg), 62.54%. Also, in experiment [14] (selectivity normal vs cancer cells), the “IC50 against MRC-5 cells relative to IC50 against MDA-MB-231 cells” value came to 3.83 fold.
As for `COc1c(COc2ccc(CN[C@H](CO)C(=O)O)c(OCc3cncc(C#N)c3)c2)cccc1-c1ccccc1F` [13h-1, N-[2–(5-Cyano-pyridin-3-ylmethoxy)-4-(2'-fluoro-2-methoxy-biphenyl-3-ylmethoxy)-benzyl]-D-serine], the 50% inhibitory concentration (IC50) in experiment [5] is 6.16 ± 0.76 µM; in [6], 7.27 ± 0.71 µM; in experiment [7] it was 4.67 ± 0.79 µM; in experiment [11] it was 4.81 ± 0.45 µM; in [14] it was 9.31 ± 0.16 µM.
As to `COc1c(COc2cc(OCc3cccc(C#N)c3)c(CNCCO)cc2Cl)cccc1-c1ccccc1F` [13h-3, 3-{4-Chloro-5–(2'-fluoro-2-methoxy-biphenyl-3-ylmethoxy)-2-[(2-hydroxy-ethylamino)-methyl]-phenoxymethyl}-benzonitrile], the concentration for half-maximal inhibition (IC50) was found to be 5.65 ± 0.56 µM in experiment [5]; 13.5 ± 0.86 µM in [6]; 4.96 ± 0.82 µM in experiment [7]; 5.52 ± 0.57 µM in experiment [11]; 11.1 ± 0.2 µM in experiment [14].
For `COc1nc(OCc2cccc(-c3ccccc3)c2C)ccc1CNCCNC(C)=O` [BMS-202, reference compound], the “Migration inhibition, result in words” value in experiment [9] (MDA-MB-231, positive control) is reported as “can hardly inhibit the cancer cells’ migration”. Further, the “Clone formation, result in words” value in experiment [10] is “scarce inhibition activity”.
Take `CC(=O)O[C@H]1C(=O)[C@@]2(C)[C@H]([C@H](OC(=O)c3ccccc3)[C@]3(O)C[C@H](OC(=O)[C@H](O)[C@@H](NC(=O)c4ccccc4)c4ccccc4)C(C)=C1C3(C)C)[C@]1(OC(C)=O)CO[C@@H]1C[C@@H]2O` [paclitaxel, reference compound]: in experiment [8] (1 μM), the Tumour cell apoptosis result is reported as “approximately 60%”. Also, the “Clone formation, result in words” value in experiment [10] is “Few colonies can be observed”.
